Test results as given in ChEMBL document CHEMBL1156772, “Synthesis, affinity profile and functional activity of potent chiral muscarinic antagonists with a pyrrolidinylfuran structure” (J Med Chem, 2010).

Legend:
[1] = target: T1, Muscarinic acetylcholine receptor M4 (Homo sapiens, UniProt P08173); test: Displacement of [3H]NMS from human cloned muscarinic M4 receptor expressed in CHO cells by scintillation counting; format: cell-based
T1 sequence (P08173 whole entry): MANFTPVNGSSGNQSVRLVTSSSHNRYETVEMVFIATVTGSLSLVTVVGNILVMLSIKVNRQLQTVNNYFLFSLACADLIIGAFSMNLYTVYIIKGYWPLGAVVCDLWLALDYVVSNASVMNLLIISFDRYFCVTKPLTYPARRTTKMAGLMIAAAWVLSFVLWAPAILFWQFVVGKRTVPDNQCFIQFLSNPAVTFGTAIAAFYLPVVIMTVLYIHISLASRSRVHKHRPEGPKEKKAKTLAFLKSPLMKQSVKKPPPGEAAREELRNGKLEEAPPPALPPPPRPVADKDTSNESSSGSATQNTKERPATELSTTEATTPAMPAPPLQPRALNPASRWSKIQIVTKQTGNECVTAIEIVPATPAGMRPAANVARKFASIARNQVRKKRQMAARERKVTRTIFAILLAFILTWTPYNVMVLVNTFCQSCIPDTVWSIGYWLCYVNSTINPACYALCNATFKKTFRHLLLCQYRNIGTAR

[2] = target: T2, Muscarinic acetylcholine receptor M1 (Homo sapiens, UniProt P11229); test: Displacement of [3H]NMS from human cloned muscarinic M1 receptor expressed in CHO cells by scintillation counting; format: cell-based
T2 sequence (P11229 whole entry): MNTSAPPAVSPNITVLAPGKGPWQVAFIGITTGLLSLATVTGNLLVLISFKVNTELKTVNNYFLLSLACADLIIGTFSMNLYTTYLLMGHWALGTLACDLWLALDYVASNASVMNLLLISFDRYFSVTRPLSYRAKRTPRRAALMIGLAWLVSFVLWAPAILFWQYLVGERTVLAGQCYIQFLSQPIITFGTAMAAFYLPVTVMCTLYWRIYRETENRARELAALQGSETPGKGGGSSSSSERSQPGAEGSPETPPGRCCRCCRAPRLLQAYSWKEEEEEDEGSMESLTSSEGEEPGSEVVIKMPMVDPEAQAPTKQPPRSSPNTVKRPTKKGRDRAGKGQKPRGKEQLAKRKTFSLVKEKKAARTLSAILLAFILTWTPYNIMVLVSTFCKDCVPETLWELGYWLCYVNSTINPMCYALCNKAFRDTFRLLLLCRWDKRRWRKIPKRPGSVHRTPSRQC

[3] = target: T3, Muscarinic acetylcholine receptor M2 (Homo sapiens, UniProt P08172); test: Displacement of [3H]NMS from human cloned muscarinic M2 receptor expressed in CHO cells by scintillation counting; format: cell-based
T3 sequence (P08172 whole entry): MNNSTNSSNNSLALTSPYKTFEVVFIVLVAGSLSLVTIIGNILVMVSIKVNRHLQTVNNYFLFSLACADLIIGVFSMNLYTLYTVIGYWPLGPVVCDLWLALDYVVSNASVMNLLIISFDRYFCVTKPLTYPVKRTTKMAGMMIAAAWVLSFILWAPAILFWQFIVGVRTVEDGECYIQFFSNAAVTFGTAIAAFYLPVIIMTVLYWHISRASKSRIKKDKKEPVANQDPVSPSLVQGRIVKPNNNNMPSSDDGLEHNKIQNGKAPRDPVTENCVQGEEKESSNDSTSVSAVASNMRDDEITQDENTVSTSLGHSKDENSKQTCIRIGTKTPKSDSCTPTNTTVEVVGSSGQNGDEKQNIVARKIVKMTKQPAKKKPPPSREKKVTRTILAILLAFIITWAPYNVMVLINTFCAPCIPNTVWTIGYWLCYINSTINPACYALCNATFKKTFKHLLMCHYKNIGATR
How it was run: (§1)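 Equilibrium radioligand binding in CHO cells expressing the human muscarinic subtype, following the authors' earlier protocol.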

[4] = target: Muscarinic acetylcholine receptor M3 (Homo sapiens, UniProt P20309); test: Displacement of [3H]NMS from human cloned muscarinic M3 receptor expressed in CHO cells by scintillation counting; format: cell-based
Sequence of Muscarinic acetylcholine receptor M3 (P20309 whole entry): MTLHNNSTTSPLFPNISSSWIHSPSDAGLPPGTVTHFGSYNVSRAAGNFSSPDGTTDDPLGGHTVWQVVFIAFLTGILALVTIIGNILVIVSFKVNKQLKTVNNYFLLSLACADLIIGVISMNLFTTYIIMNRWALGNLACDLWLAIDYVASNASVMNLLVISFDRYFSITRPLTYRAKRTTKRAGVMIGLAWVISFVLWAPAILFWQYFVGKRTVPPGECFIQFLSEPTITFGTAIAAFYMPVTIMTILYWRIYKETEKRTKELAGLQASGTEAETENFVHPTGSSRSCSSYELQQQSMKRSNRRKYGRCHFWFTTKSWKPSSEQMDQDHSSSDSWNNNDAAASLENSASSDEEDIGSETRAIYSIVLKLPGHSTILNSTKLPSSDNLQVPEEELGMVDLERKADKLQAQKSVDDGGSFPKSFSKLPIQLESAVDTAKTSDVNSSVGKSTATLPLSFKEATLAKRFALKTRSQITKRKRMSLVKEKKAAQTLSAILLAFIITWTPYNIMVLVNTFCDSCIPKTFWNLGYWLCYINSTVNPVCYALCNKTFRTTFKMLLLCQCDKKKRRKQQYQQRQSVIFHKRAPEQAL

[5] = target: T4, Muscarinic receptor 2 (Cavia porcellus) (UniProt Q8VH27); test: Antagonist activity at muscarinic M2 receptor in guinea pig left atrium assessed as effect on electrically-stimulated inotropic activity after 60 mins; format: functional, tissue-based; conditions: Cardiac atrium
T4 sequence (whole entry): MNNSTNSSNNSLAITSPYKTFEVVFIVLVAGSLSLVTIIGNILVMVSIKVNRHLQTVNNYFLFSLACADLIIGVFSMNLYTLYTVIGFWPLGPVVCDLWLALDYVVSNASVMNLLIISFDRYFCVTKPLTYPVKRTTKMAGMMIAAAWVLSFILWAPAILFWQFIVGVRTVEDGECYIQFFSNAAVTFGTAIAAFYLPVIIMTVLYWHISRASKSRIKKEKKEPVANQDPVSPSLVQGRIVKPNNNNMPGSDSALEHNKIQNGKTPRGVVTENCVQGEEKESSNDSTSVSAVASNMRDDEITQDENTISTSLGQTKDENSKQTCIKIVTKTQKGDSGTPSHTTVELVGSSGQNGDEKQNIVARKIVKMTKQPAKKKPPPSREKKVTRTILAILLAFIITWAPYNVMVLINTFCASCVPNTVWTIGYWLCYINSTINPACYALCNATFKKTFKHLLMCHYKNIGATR

[6] = target: T5, Muscarinic acetylcholine receptor M5 (Homo sapiens, UniProt P08912); test: Displacement of [3H]NMS from human cloned muscarinic M5 receptor expressed in CHO cells by scintillation counting; format: cell-based; how it was run: as §1
T5 sequence (P08912 whole entry): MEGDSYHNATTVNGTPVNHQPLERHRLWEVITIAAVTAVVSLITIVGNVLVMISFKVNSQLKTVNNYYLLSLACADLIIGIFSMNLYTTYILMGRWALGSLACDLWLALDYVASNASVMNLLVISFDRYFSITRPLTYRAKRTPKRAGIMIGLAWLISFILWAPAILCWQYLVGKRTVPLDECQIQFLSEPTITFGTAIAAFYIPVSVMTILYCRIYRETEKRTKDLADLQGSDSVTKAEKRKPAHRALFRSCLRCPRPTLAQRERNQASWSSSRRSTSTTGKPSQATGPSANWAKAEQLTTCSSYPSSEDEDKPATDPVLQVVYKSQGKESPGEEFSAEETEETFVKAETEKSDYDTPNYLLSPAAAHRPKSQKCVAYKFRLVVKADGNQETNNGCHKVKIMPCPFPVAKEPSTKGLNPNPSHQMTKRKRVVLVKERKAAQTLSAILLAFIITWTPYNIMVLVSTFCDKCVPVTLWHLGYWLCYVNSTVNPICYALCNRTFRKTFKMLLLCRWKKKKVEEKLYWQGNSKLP

[7] = Antagonist activity at muscarinic M1 receptor in New Zealand rabbit vas deferens assessed as effect on electrically-stimulated muscle contraction after 60 mins; format: functional, Oryctolagus cuniculus
[8] = target: T6, Muscarinic receptor 4 (Cavia porcellus) (UniProt Q8VH25); test: Antagonist activity at muscarinic M4 receptor in guinea pig lung strips assessed as effect on isotonic contraction after 60 mins; format: functional
T6 sequence (whole entry): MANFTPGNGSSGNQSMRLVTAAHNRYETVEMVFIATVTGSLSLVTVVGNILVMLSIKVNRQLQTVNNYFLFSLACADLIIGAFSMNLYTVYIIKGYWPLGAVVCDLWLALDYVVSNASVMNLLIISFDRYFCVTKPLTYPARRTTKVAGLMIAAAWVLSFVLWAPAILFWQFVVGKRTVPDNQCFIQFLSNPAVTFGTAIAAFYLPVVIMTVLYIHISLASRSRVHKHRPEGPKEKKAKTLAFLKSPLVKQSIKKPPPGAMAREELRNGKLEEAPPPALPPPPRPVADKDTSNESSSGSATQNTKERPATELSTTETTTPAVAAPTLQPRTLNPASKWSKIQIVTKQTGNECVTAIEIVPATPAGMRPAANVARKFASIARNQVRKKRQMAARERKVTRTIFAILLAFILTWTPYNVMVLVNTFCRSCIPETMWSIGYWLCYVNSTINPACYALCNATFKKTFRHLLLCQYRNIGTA

[9] = target: Muscarinic acetylcholine receptor M3 (Cavia porcellus) (UniProt Q8VH26); test: Antagonist activity at muscarinic M3 receptor in guinea pig ileum assessed as effect on isotonic tension after 60 mins; format: functional, tissue-based
Sequence of Muscarinic acetylcholine receptor M3 (Cavia porcellus) (Q8VH26 1-587): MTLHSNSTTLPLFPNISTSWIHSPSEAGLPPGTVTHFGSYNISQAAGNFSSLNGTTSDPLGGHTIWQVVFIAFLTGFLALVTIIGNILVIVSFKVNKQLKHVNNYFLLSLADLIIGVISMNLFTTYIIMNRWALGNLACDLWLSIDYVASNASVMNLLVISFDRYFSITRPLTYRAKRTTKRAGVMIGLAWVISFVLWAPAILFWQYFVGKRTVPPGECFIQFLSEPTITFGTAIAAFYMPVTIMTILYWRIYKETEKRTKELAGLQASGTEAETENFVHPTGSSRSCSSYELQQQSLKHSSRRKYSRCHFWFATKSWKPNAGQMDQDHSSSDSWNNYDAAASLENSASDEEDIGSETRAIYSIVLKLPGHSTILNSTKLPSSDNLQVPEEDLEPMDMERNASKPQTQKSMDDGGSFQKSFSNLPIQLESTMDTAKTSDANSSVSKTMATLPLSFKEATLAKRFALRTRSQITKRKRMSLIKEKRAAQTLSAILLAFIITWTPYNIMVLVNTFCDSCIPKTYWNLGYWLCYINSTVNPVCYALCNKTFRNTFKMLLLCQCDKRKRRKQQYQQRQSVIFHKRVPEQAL

Compound | Ki [1] | Ki [2] | Ki [3] | Ki [4] | pKb [5] | Ki [6] | pKb [7] | pKb [8] | pKb [9]
C[N+]1(C)CCC[C@@H]1c1ccc([C@](O)(c2ccccc2)C2CCCCC2)o1.[I-] | 4.27 nM | 0.692 nM | 2.34 nM | 1.51 nM | 8.49 | 1.55 nM | 10.15 | 7.75 | 8.95
C[N+]1(C)CCCC1c1ccc(C(O)(c2ccccc2)c2ccccc2)o1 (racemic) [listing 1 of 2 here] |  |  |  |  | 7.08 |  |  | 6.2 | 7.6
C[N+]1(C)CCCC1c1ccc(C(O)(c2ccccc2)C2CCCCC2)o1 (mixture of isomers) | 15.5 nM | 2.09 nM | 10.2 nM | 7.24 nM | 7.88 | 11.5 nM |  | 5.9 | 8.35
C[N+]1(C)CCCC1c1ccc(C(O)(c2ccccc2)c2ccccc2)o1 (racemic) [listing 2 of 2 here] | 64.6 nM | 23.4 nM | 31.6 nM | 36.3 nM |  | 37.2 nM |  |  | 
CN1CCC[C@@H]1c1ccc([C@@](O)(c2ccccc2)C2CCCCC2)o1 | 550 nM | 191 nM | 363 nM | 324 nM | 6.23 | 468 nM |  | < 5 | 6.77
C[N+]1(C)CCCC1c1ccc(C(O)(c2ccccc2)c2ccccc2)o1.[I-] (mixture of isomers) |  |  |  |  |  |  | 8.46 |  | 
CN1CCCC1c1ccc(C(O)(c2ccccc2)C2CCCCC2)o1 (mixture of isomers) | 14.1 nM | 1.23 nM | 6.76 nM | 7.76 nM | 6.98 | 7.08 nM |  | < 5 | 7.8
C[N+]1(C)CCC[C@@H]1c1ccc([C@@](O)(c2ccccc2)C2CCCCC2)o1 | 372 nM | 47.9 nM | 87.1 nM | 155 nM | 6.85 | 229 nM |  | 6.33 | 6.95
CN1CCC[C@H]1c1ccc([C@@](O)(c2ccccc2)C2CCCCC2)o1 | 3090 nM | 1230 nM | 3240 nM | 1660 nM | 5.95 | 1550 nM |  | < 5 | 6.41
C[N+]1(C)CCC[C@H]1c1ccc([C@@](O)(c2ccccc2)C2CCCCC2)o1 | 2340 nM | 331 nM | 759 nM | 513 nM | 5.92 | 871 nM |  | < 5 | 6.32
C[N+]1(C)CCCC1c1ccc(C(c2ccccc2)c2ccccc2)o1 (racemic) [listing 1 of 2 here] |  |  |  |  | 7.09 |  |  | < 5 | 7.59
C[N+]1(C)CCC[C@H]1c1ccc([C@](O)(c2ccccc2)C2CCCCC2)o1 | 33.1 nM | 9.12 nM | 20 nM | 9.33 nM | 7.32 | 12 nM |  | 6.16 | 7.95
C[N+]1(C)CCCC1c1ccc(C(c2ccccc2)c2ccccc2)o1.[I-] (mixture of isomers) |  |  |  |  |  |  | 7.91 |  | 
C[N+]1(C)CCCC1c1ccc(C(c2ccccc2)C2CCCCC2)o1 (mixture of isomers) | 19.5 nM | 6.61 nM | 17.4 nM | 8.91 nM | 6.21 | 15.5 nM |  | 5.69 | 7.88
C[N+]1(C)CCCC1c1ccc(C(c2ccccc2)c2ccccc2)o1 (racemic) [listing 2 of 2 here] | 38 nM | 11.5 nM | 13.5 nM | 23.4 nM |  | 31.6 nM |  |  | 
CN1CCCC1c1ccc(C(c2ccccc2)C2CCCCC2)o1 (mixture of isomers) | 77.6 nM | 13.5 nM | 141 nM | 33.9 nM | 5.36 | 55 nM |  | < 5 | 7.05
CN1CCC[C@H]1c1ccc([C@](O)(c2ccccc2)C2CCCCC2)o1 | 55 nM | 22.9 nM | 60.3 nM | 23.4 nM | 6.65 | 27.5 nM |  | 5.84 | 7.66
